Experimental findings from paper PMC4464187 (EXCLI Journal, 2014) are described below.

For orientation: IC50 means the concentration that inhibits the measured activity by half.

The structures appear in SMILES notation. Read-outs that look alike come from different tables or passages of the source.

For assay [1], the system named is IL-1ß levels in the plasma. Nature of the assay: Measurement of IL-1ß production in plasma of LPS-treated SD rats. Type of assay: in vivo, female Sprague Dawley rats. Particulars: LPS 5 mg/Kg i.p., blood 6 h after LPS; for IL-1ß plasma level: LPS group 912 pg/mL. In outline:
(§1)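 Female Sprague Dawley rats, 200-250 g, n = 5 per group. Oral doses are given at 12 h intervals: test compound at 20 and 40 mg/Kg, vehicle 10 % Tween 80, or dexamethasone 5 mg/Kg as positive control. LPS 5 mg/Kg is given i.p. 2 h after the final dose. Blood is taken 2 h (TNF-α) or 6 h (IL-1ß) after LPS. Plasma is assayed by rat sandwich ELISA. Mean ± SD, one-way ANOVA with Dunnett's test.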

For assay [2], the system named is TNF-α levels in the plasma. Kind of assay: Measurement of TNF-α production in plasma of LPS-treated SD rats. Type of assay: in vivo, female Sprague Dawley rats. Particulars: LPS 5 mg/Kg i.p., blood 2 h after LPS; for TNF-α plasma level: LPS group 1623 pg/mL. In outline:
as §1

The test system of assay [3] is IL-1ß production in LPS stimulated J774A.1 cells. Nature of the assay: IL-1ß assay. Type of assay: cell-based. Conditions: Mus musculus, J774.A1, 12 h, read-out: IC50 for inhibition of IL-1β J774A.1.
Assay [4] concerns TNF-α production in LPS stimulated J774A.1 cells. Nature of the assay: TNF-α assay. Type of assay: cell-based. Conditions: Mus musculus, J774.A1, 6 h, read-out: IC50 for inhibition of TNF-α J774A.1. In outline:
(§2)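 Cells cultured in DMEM with heat-inactivated 10 % FBS, penicillin and streptomycin at 37 °C, 5 % CO2. Test compound in DMSO/water is added at several concentrations for 1 h, then LPS (E. coli 026:B6) 1 µg/mL is added. Incubation runs 6 h for TNF-α and 12 h for IL-1ß. Supernatant cytokine is measured by mouse sandwich ELISA at 450 nm, with curcumin and dexamethasone as standards. Triplicates.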

In assay [5] the test system is IL-1ß production in LPS stimulated RAW 264.7 cells. Kind of assay: IL-1ß assay. Type of assay: cell-based. Conditions: Mus musculus, RAW264.7, 12 h, read-out: IC50 for inhibition of IL-1β RAW 264.7. In outline: as §2
The test system of assay [6] is TNF-α production in LPS stimulated RAW 264.7 cells. Nature of the assay: TNF-α assay. Type of assay: cell-based. Conditions: Mus musculus, RAW264.7, 6 h, read-out: IC50 for inhibition of TNF-α RAW 264.7.
Assay [7] relates to NO release in LPS stimulated RAW 264.7 cells. Nature of the assay: NO inhibitory assay. Type of assay: cell-based. Conditions: Mus musculus. In outline:
(§3)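 Cells are kept in DMEM with 10 % heat-inactivated FBS and antibiotics under 5 % CO2 at 37 °C. They are pretreated 1 h with varied concentrations of test compound (DMSO/water), then stimulated with 1 µg/mL LPS (E. coli 026:B6) for 24 h at 37 °C. Supernatant is mixed 1:1 with modified Griess reagent for 30 min and read at 540 nm. Curcumin and L-NAME serve as standards. Triplicates.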

For assay [8], the system named is NO release in LPS stimulated J774A.1 cells. Kind of assay: NO inhibitory assay. Particulars: Mus musculus, J774.A1, 24 h, read-out: IC50 for NO inhibition J774A.1. Type of assay: cell-based. The method in brief: as §3
The mark [9] stands for this setting: RAW264.7, 24 h, read-out: IC50 for NO inhibition RAW 264.7.
Where [10] appears, read: RAW264.7, read-out: IC50 for NO inhibition, range over both cells.

In the case of `C[C@@H]1C[C@H]2[C@@H]3CCC4=CC(=O)C=C[C@]4(C)[C@@]3(F)[C@@H](O)C[C@]2(C)[C@@]1(O)C(=O)CO` [Dexamethasone, reference compound], in assay [1] (5 mg/kg p.o.), the “reduction of IL-1ß production” value came to 63.0% and the IL-1ß plasma level stood at 338 pg/mL. Further, in assay [2] (5 mg/kg p.o.), the “reduction of TNF-α production” value is 75.8% and the TNF-α plasma level is 394 pg/mL.
For `CCOC(=O)c1cc(O)c(O)c(O)c1` [compound 3, ethyl gallate], the IC50 turned out to be 39.5 ± 2.86 µM in assay [3], 23.4 ± 2.67 µM in assay [4], 36.9 ± 3.35 µM in assay [5] and 17.3 ± 4.61 µM in assay [6].
With `CC(/C=C/C=C(\C)C(=O)O)=C\C=C\C=C(C)\C=C\C=C(/C)C(=O)O` [compound 4, crocetin], in assay [1] (40 mg/kg p.o.), the “reduction of IL-1ß” value came out at 39.8%. In assay [1] (40 mg/kg p.o.), this compound registered an IL-1ß plasma level of 549 pg/mL. The concentration for half-maximal inhibition (IC50) in assay [3] was 41.1 ± 1.69 µM; in assay [4], 22.2 ± 3.83 µM; in assay [7] (setting [9]), 23.4 ± 2.62 µM; in assay [7] (setting [10]), 23.4 to 25.6 µM; in assay [8], 25.6 ± 2.47 µM; in assay [5], 35.4 ± 2.34 µM. For the same compound, in assay [6], the IC50 came to 20.4 ± 2.48 µM. In addition, in assay [2] (40 mg/kg p.o.), the “reduction of TNF-α production” value stood at 43.6%. In addition, the TNF-α plasma level in assay [2] (40 mg/kg p.o.) is 914 pg/mL.
`O=C(O)/C=C/c1ccc(O)c(O)c1` [compound 7, Caffeic acid]: the IC50 stood at 62.3 ± 2.94 µM in assay [3]; 49.6 ± 1.33 µM in assay [4]; 19.2 ± 4.97 µM in assay [7] (setting [9]); 78 ± 3.94 µM in assay [8]; 59.3 ± 2.94 µM in assay [5]; 45 ± 1.93 µM in assay [6].
On to `O=C(O)c1cc(O)c(O)c(O)c1` [compound 10, gallic acid], for which the IC50 is 47.6 ± 1.67 µM in assay [3], 29.3 ± 3.12 µM in assay [4], 42.1 ± 3.62 µM in assay [5] and 23.8 ± 2.14 µM in assay [6].
`CC/C=C\C[C@H]1C(=O)CC[C@@H]1CC(=O)O` [compound 11, jasmonic acid]: the “reduction of IL-1ß” value in assay [1] (40 mg/kg p.o.) amounted to 54.2%. The same compound returned an IL-1ß plasma level in assay [1] (40 mg/kg p.o.) of 418 pg/mL. Moreover, the IC50 is 59.2 ± 2.25 µM in assay [3]; 41.4 ± 1.67 µM in assay [4]; 29.4 ± 1.65 µM in assay [7] (setting [9]); 21.3 to 29.4 µM in assay [7] (setting [10]); 21.3 ± 1.35 µM in assay [8]; 57.9 ± 0.61 µM in assay [5]. The IC50 in assay [6] stood at 39.4 ± 2.85 µM. Moreover, in assay [2] (40 mg/kg p.o.), the “reduction of TNF-α production” value is listed as 48.9%. For the same compound, in assay [2] (40 mg/kg p.o.), the TNF-α plasma level is recorded as 830 pg/mL.
On to `N[C@@H](Cn1ccc(=O)c(O)c1)C(=O)O` [compound 12, L-mimosine], for which, in assay [1] (40 mg/kg p.o.), the “reduction of IL-1ß” value came out at 16.3%. The compound also came in with an IL-1ß plasma level in assay [1] (40 mg/kg p.o.) of 763 pg/mL. In addition, the IC50 in assay [3] is 65.8 ± 1.86 µM; in assay [7] (setting [9]), 19.2 ± 1.53 µM; in assay [7] (setting [10]) it was 19.2 to 21.2 µM; in assay [8], 21.2 ± 1.36 µM; in assay [5] it was 64.2 ± 2.53 µM; in assay [6] it was 25.2 ± 2.48 µM. In addition, the “reduction of TNF-α production” value in assay [2] (40 mg/kg p.o.) amounted to 60.7%. Further, the TNF-α plasma level in assay [2] (40 mg/kg p.o.) is listed as 639 pg/mL.
With `CC(/C=C/C=C(\C)C(=O)O[C@@H]1O[C@H](CO[C@@H]2O[C@H](CO)[C@@H](O)[C@H](O)[C@H]2O)[C@@H](O)[C@H](O)[C@H]1O)=C\C=C\C=C(C)\C=C\C=C(/C)C(=O)O[C@@H]1O[C@H](CO[C@@H]2O[C@H](CO)[C@@H](O)[C@H](O)[C@H]2O)[C@@H](O)[C@H](O)[C@H]1O` [compound 14, crocin], the “reduction of IL-1ß” value in assay [1] (40 mg/kg p.o.) was 50.2%. The same compound registered an IL-1ß plasma level in assay [1] (40 mg/kg p.o.) of 456 pg/mL. Also, the IC50 in assay [3] was 31.2 ± 2.64 µM; in assay [4], 25.2 ± 2.56 µM; in assay [7] (setting [9]) it was 27.2 ± 4.51 µM; in assay [7] (setting [10]) it was 27.2 to 31.5 µM; in assay [8], 31.5 ± 1.25 µM; in assay [5], 29.2 ± 3.69 µM. Besides, the half-inhibitory concentration (IC50) in assay [6] was 22.4 ± 1.08 µM. Besides, in assay [2] (40 mg/kg p.o.), the “reduction of TNF-α production” value is given as 48.4%. In assay [2] (40 mg/kg p.o.), this compound gave a TNF-α plasma level of 836 pg/mL.
